Assay outcomes deposited in PubChem BioAssay by several laboratories.
Wee1 stabilizer = inhibitors of human Wee1 degradation. 1.2% of 220,000 active. reporter increase, % at 5 µM. HeLa Luc-Wee1K328M stability, luciferase luminescence; 100% = proteasome inhibitor MG132 effect;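 active means activation above the mean of all tested compounds plus 3 SD, set per screening run, cut at about 8.8% in these data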;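 further: cells exposed to compound for 20 h before luminescence read; 0% = DMSO alone and 100% = MG132 at 30 µM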
RBBP9 inh = blocks human serine hydrolase RBBP9; 0.2% of 220,000 active; recombinant RBBP9, FP-Rh probe fluorescence polarization; inhibition, % at 7.94 µM; O75884;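 active means inhibition above the campaign mean of all tested compounds plus 3 SD, cut at about 14% in these data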;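 further: plate controls were DMSO wells with RBBP9 for no effect and wells lacking RBBP9 protein for full effect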
Target sequence (O75884 whole entry, looked up): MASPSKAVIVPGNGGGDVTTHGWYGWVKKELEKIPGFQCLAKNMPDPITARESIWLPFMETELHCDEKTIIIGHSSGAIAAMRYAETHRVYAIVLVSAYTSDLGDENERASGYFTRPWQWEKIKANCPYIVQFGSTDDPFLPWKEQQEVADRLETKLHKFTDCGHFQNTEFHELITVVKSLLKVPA
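Test system – recombinant human RBBP9 · Input – RBBP9 2.5 µM in dispensing solution, pre-mixing · Medium – Tris buffer pH 8.0, NaCl, Pluronic · Schedule – preincubation 30 min plus labeling 45 min at 25 °C · Measured by – fluorescence polarization · Measure – % inhibition · Controls – DMSO and no-protein wells · Replicates – one well per compound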
Calpain2 inh = blocks pig calpain II enzyme activity; purified calpain II, fluorogenic peptide substrate, 30 min; inhibition, % at 16 µM; 0.37% of 220,000 active; AID 1236;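 active means inhibition above about 50%, limit read from the data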
TNF necrop inh = TNF-alpha cell death inhibition in Jurkat FADD-/- cells; 0.068% of 220,000 active; AID 463075; activation (protection from cell death), % at 10 µM; Jurkat FADD-/- TNF necroptosis rescue, ATP luminescence, 24 h; 0 = TNF only, 100 = no-TNF cells;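 active means activation, meaning protection from cell death, of at least 50% relative to plate controls; inactive means activation below 50%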;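 further: necroptosis triggered by 40 ng/mL TNF-alpha added together with compound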
L929 necroptosis = blocks zVAD induced death of L929 cells; L929 zVAD necroptosis rescue, ATP luminescence, 24 h; with zVAD 60 µM; viability rescue, % at 10 µM; 0.38% of 220,000 active; AID 1377;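 active means activation, scaled between plate controls, above about 75%, limit read from the data; inactive means activation under that limit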;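 further: 0% = zVAD with DMSO and 100% = DMSO alone without zVAD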
Pf gametocyte = P. falciparum stage V gametocyte viability inhibition; 0.065% of 150,000 active; inhibition, % at 10.9 µM; P. falciparum stage V gametocytes, ATP luminescence, 24 h;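 active means inhibition above the mean plus 3 SD of compounds within the control limits, set per campaign, cut at about 38% in these data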;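 further: 0% = DMSO wells and 100% = medium only without gametocytes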
Wee1 stab conf = human Wee1 degradation inhibition, confirmation; shares compounds with Wee1 stabilizer; HeLa Luc-Wee1K328M degradation, luminescence; vehicle 0%, proteasome-blocked wells 100%; activation, % at 5 µM; 4% of 1,100 active; in the data active means activation above about 8.9%
An asterisk follows results filed as active. Rows were chosen to be rich in hits. Some 2.1% of all compounds tested hit in one or more screens of this group.

O=[N+]([O-])c1cccc(N/N=C/c2cccc(O)c2O)c1 was read as Wee1 stabilizer 11*, RBBP9 inh -2, Calpain2 inh -94, TNF necrop inh -4, L929 necroptosis 0, Pf gametocyte -17 and Wee1 stab conf -3.
Screening O=C(O)c1ccc2nc3c(nc2c1)-c1ccccc1C3=O returned Wee1 stabilizer 17*, RBBP9 inh -5, Calpain2 inh -21, TNF necrop inh -2, L929 necroptosis 2, Pf gametocyte -18 and Wee1 stab conf 5.
COc1ccc(/C(O)=C2/C(=O)C(=O)N(CCCN(C)C)C2c2ccccc2)cc1Cl (stereo not drawn) was read as Wee1 stabilizer -1, RBBP9 inh -1, Calpain2 inh -15, TNF necrop inh 0 and L929 necroptosis 0.
`O=C(O)c1ccccc1Sc1c([N+](=O)[O-])cc(C(F)(F)F)cc1[N+](=O)[O-]` gave Wee1 stabilizer -1, RBBP9 inh -5, Calpain2 inh -31, TNF necrop inh -5, L929 necroptosis -1 and Pf gametocyte -7.
`O=C1CS/C(=N\c2ccccn2)N1C1CCCCC1` gave Wee1 stabilizer -2, RBBP9 inh -3, Calpain2 inh 2, TNF necrop inh 4 and L929 necroptosis 2.
For Nc1ccc(C(O)(C(F)(F)F)C(F)(F)F)cc1 the results were Wee1 stabilizer 1, RBBP9 inh 1, Calpain2 inh -26, TNF necrop inh 3, L929 necroptosis 1 and Pf gametocyte 13.
O=C(N/N=C/C(Br)=C\c1ccccc1)c1cccs1 was read as Wee1 stabilizer 12*, RBBP9 inh -11, Calpain2 inh -5, TNF necrop inh 4, L929 necroptosis 2, Pf gametocyte 4 and Wee1 stab conf 5.
Cc1cc(C(=O)CSc2nc3ccccc3o2)c(C)n1CC1CCCO1 (stereo not drawn) was read as Wee1 stabilizer 11*, RBBP9 inh 1, Calpain2 inh 11, TNF necrop inh -8, L929 necroptosis 0 and Wee1 stab conf 1.
For C=CCN(C(=O)c1cccc(N2C(=O)C3CC=CC(C)C3C2=O)c1)c1ccccc1 (stereo not drawn) the results were Wee1 stabilizer -2, RBBP9 inh -8, Calpain2 inh -39, TNF necrop inh 1 and L929 necroptosis -1.
`CN(c1ccc([N+](=O)[O-])cc1C(N)=O)C1CCCCC1` gave Wee1 stabilizer -1, RBBP9 inh -3, Calpain2 inh 4, TNF necrop inh 1 and L929 necroptosis 2.
`O=C1/C(=C/c2ccc(O)c(O)c2)Oc2cc(O)ccc21` gave Calpain2 inh -37, TNF necrop inh -2 and L929 necroptosis 13.
`C=CCNC(=S)NNC(=O)c1cc(O)ccc1O` gave Wee1 stabilizer -4, RBBP9 inh 5, Calpain2 inh -27, TNF necrop inh 0, L929 necroptosis 4 and Pf gametocyte -10.
Screening Cc1ccc(-c2nc(=S)c3c(n2Cc2ccco2)CC(C)(C)OC3)cc1 returned Wee1 stabilizer 13*, RBBP9 inh -12, Calpain2 inh -23, TNF necrop inh 0, L929 necroptosis 0 and Wee1 stab conf 1.
CN(CCC#N)C(=O)CC1(Cc2ccccc2)CCOC(C)(C)C1 (stereo not drawn) was read as Wee1 stabilizer 2, RBBP9 inh -8, Calpain2 inh -13, TNF necrop inh -1, L929 necroptosis 1 and Pf gametocyte 0.
Screening Cc1sc(NC(=O)c2ccc(OCC(C)C)cc2)c(C(N)=O)c1-c1ccc(Cl)cc1Cl returned Wee1 stabilizer 1, RBBP9 inh -9, Calpain2 inh inactive, TNF necrop inh -5, L929 necroptosis 0 and Pf gametocyte -30.
For O=C(N/N=C/c1cccs1)/C(=C/c1ccccc1)NC(=O)c1ccccc1 the results were Wee1 stabilizer 12*, RBBP9 inh -1, Calpain2 inh 24, TNF necrop inh 2, L929 necroptosis -1, Pf gametocyte 22 and Wee1 stab conf -2.
`Cc1cc(C)n(CCN(C)Cc2nc(Cc3ccccc3F)no2)n1` gave Wee1 stabilizer 11*, RBBP9 inh 4, Calpain2 inh -8, TNF necrop inh 1, L929 necroptosis -2, Pf gametocyte 11 and Wee1 stab conf 0.
C/C(=N\NC(=O)c1ccc(N2CCCC2=O)cc1)c1ccncc1 was read as Wee1 stabilizer 15*, RBBP9 inh 0, Calpain2 inh -13, TNF necrop inh 1, L929 necroptosis 0, Pf gametocyte -13 and Wee1 stab conf 0.
For Nc1ncc(Br)cc1S(=O)(=O)NCCC(=O)Nc1cccc(Cl)c1 the results were Wee1 stabilizer 0, RBBP9 inh -10, Calpain2 inh 10, TNF necrop inh 0, L929 necroptosis 0 and Pf gametocyte 11.
`Cc1ccc(N2CCN(c3ccc(NCc4nc5ccccc5n4C)cc3)CC2)cc1` gave Wee1 stabilizer -2, RBBP9 inh -3, Calpain2 inh -36, TNF necrop inh 2, L929 necroptosis 1 and Pf gametocyte -14.
For O=C(OCc1nnc(-c2ccc(Cl)cc2)o1)c1ccncc1 the results were Wee1 stabilizer -1, RBBP9 inh -13, Calpain2 inh -214, TNF necrop inh 0 and L929 necroptosis 1.
Screening Cc1cccn2c1nc(=S)n2C(=O)c1ccco1 returned Wee1 stabilizer 12*, RBBP9 inh -11, Calpain2 inh 19, TNF necrop inh -6, Pf gametocyte 4 and Wee1 stab conf 10*.
Screening O=C(CN1N=C(c2ccccc2)CCC1=O)NCc1ccccc1 returned Wee1 stabilizer 2, RBBP9 inh -3, Calpain2 inh -14, TNF necrop inh 1, L929 necroptosis 3 and Pf gametocyte -14.
Screening Cc1ccc(NC(=O)COC(=O)[C@H](C)N2C(=O)C3CC=CCC3C2=O)cc1S(=O)(=O)N(C)C (stereo partly drawn) returned Wee1 stabilizer 14*, RBBP9 inh 2, Calpain2 inh 1, TNF necrop inh 0, L929 necroptosis 1, Pf gametocyte 1 and Wee1 stab conf 4.
Screening Cc1ccc(C#N)c(SCc2ccccc2F)n1 returned Wee1 stabilizer 11*, RBBP9 inh -14, Calpain2 inh 15, TNF necrop inh -2, L929 necroptosis 0, Pf gametocyte 0 and Wee1 stab conf 3.
Screening O=C(Cn1c(-c2cscn2)nc2ccccc21)Nc1cc(F)ccc1F returned Wee1 stabilizer -1, RBBP9 inh -5, Calpain2 inh 8, TNF necrop inh -4 and L929 necroptosis 0.
`CC(C)=CCc1c(O)ccc2c1OC(c1ccc(O)c(O)c1)CC2=O` (stereo not drawn) gave Wee1 stabilizer 33*, RBBP9 inh -20, Calpain2 inh 3, TNF necrop inh -1, L929 necroptosis 11 and Wee1 stab conf 2.
`O=C(/C=C/c1cccs1)N1CCc2ccccc21` gave Wee1 stabilizer 1, RBBP9 inh -9, Calpain2 inh 29, TNF necrop inh -8, L929 necroptosis 1 and Pf gametocyte 1.
